Measured values: ChEMBL document CHEMBL1129609, “Synthesis and antiviral activity evaluation of some new aminoadamantane derivatives. 2” (1996)
Values after ≈ are worked out from the molar mass of the structure shown.

Columns and labels:
[1] = Antiviral activity against influenza A,H3N2 virus infected MDCK cell lines.; assay type: functional
[2] = Antiviral activity against influenza A,H2N2 virus infected MDCK cell lines.; assay type: functional
Influenza B virus = test: Antiviral activity against influenza B virus infected MDCK cell lines.; assay type: functional
MDCK [3] = test: Antiviral activity tested against influenza A,H1N1 virus infected MDCK cell lines.; assay type: functional; conditions: Canis lupus familiaris
MDCK [4] = test: Antiviral activity of compound was tested against morphology virus infec+ted MDCK cell lines.; assay type: functional; conditions: Canis lupus familiaris
[5] = system: Vesicular stomatitis virus; test: Antiviral activity against vesicular stomatitis virus infected HEF cell lines.; assay type: functional
Procedure, shortened: (§1)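 Human embryonic fibroblasts, from embryonic lung or embryonic skin-muscle, infected with the virus. Endpoint is the minimum inhibitory concentration that reduces virus-induced cytopathicity by 50%. Values are averages of at least two separate experiments.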

CCRF-CEM = test: Cytotoxicity against CEM cell lines.; assay type: functional; conditions: Homo sapiens
Human betaherpesvirus 5 = test: Antiviral activity against HCMV virus infected HEL cell lines.; assay type: functional
Procedure, shortened: (§2)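 Vero (African green monkey kidney), HeLa (human epithelial) or HEL (human embryonic lung) cell monolayers infected with the virus. Readout is the minimum inhibitory concentration that reduces virus-induced cytopathicity by 50%. Values are averages of at least two separate experiments.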

Vero = test: Effects on cell morphology of Vero cell lines.; assay type: functional; conditions: Chlorocebus sabaeus
Procedure, shortened: (§3)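 HeLa (human epithelial) or Vero (African green monkey kidney) cells were examined under the microscope for changes in normal morphology. The value is the minimum concentration causing a detectable alteration, averaged from at least two separate experiments.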

HEL = test: Inhibition of HEL cell proliferation.; assay type: functional; conditions: Homo sapiens
Procedure, shortened: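 Human embryonic lung fibroblasts were used for the proliferation assay. The value is the concentration that reduces cell proliferation by 50%, averaged from at least two separate experiments.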

Coxsackievirus B4 [6] = test: Antiviral activity against Coxsackie B4 virus infected HeLa cell lines.; assay type: functional; conditions: Enterovirus B; procedure, shortened: as §2
Human alphaherpesvirus 3 [7] = test: Antiviral activity against TK+VZV virus infected HEL cell lines.; assay type: functional; procedure, shortened: as §2
[8] = system: Human immunodeficiency virus 1; test: Antiviral activity against HIV-1 virus infected CEM cell lines.; assay type: functional, CCRF-CEM
Human alphaherpesvirus 1 [9] = test: Antiviral activity against HSV-1 virus infected HEF cell lines.; assay type: functional; procedure, shortened: as §1
HeLa = test: Effects on cell morphology of HeLa cell lines.; assay type: functional; conditions: Homo sapiens; procedure, shortened: as §3
Human respirovirus 3 = test: Antiviral activity against parainfluenza 3 virus infected Vero cell lines.; assay type: functional; procedure, shortened: as §2
Human alphaherpesvirus 1 [10] = test: Antiviral activity against TK-HSV-1 virus infected HEF cell lines.; assay type: functional; procedure, shortened: as §1
HEF = test: Effects on cell morphology of HEF cell lines.; assay type: functional; conditions: Homo sapiens
Procedure, shortened: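 Human embryonic skin-muscle fibroblasts were examined under the microscope for changes in normal cell morphology. The value is the minimum concentration causing a microscopically detectable alteration, averaged from at least two separate experiments.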

Vaccinia virus = test: Antiviral activity against vaccinia virus infected HEF cell lines.; assay type: functional; conditions: Orthopoxvirus vaccinia; procedure, shortened: as §1
[11] = system: Human immunodeficiency virus 2; test: Antiviral activity against HIV-2 virus infected CEM cell lines.; assay type: functional, CCRF-CEM
Sindbis virus = test: Antiviral activity against sindbis virus infected Vero cell lines.; assay type: functional; procedure, shortened: as §2
Human alphaherpesvirus 3 [12] = test: Antiviral activity against TK-VZV virus infected HEL cell lines.; assay type: functional; procedure, shortened: as §2
Enterovirus C = test: Antiviral activity against polio 1 virus infected HeLa cell lines.; assay type: functional; procedure, shortened: as §2
[13] = system: Mammalian orthoreovirus 1; test: Antiviral activity against Reo 1 virus infected vero cell lines.; assay type: functional; procedure, shortened: as §2
Coxsackievirus B4 [14] = test: Antiviral activity against Coxsackie B4 virus infected vero cell lines.; assay type: functional; conditions: Enterovirus B; procedure, shortened: as §2
Semliki Forest virus = test: Antiviral activity against Semliki forest virus infected Vero cell lines.; assay type: functional; procedure, shortened: as §2
Human alphaherpesvirus 2 = test: Antiviral activity against HSV-2 virus infected HEF cell lines.; assay type: functional; procedure, shortened: as §1
[15] = system: Vesicular stomatitis virus; test: Antiviral activity against vesicular stomatitis virus infected HeLa cell lines.; assay type: functional; procedure, shortened: as §2

Work on CC(N)C12CC3CC(CC(C3)C1)C2 (centres undefined) [RIMANTADINE] yielded an MIC50 [1] greater than 12 µg/mL, an MIC50 [2] of less than 0.14 µg/mL and an MIC50 (Influenza B virus) greater than 20 µg/mL. It also gave an MIC50 (MDCK [3]) of 28 µg/mL (≈ 156 µM) and an MIC50 (MDCK [4]) of 250 µg/mL (≈ 1390 µM).
In the case of C1COCC2(N1)C1CC3CC(C1)CC2C3 (centres undefined), the MIC50 [5] was greater than 200 µg/mL, the MIC50 [1] was 13 µg/mL (≈ 62.7 µM) and the MIC50 (CCRF-CEM) was greater than 200 µg/mL. For the same compound, the MIC50 (Human betaherpesvirus 5) was greater than 50 µg/mL, the MIC50 [2] was 1.7 µg/mL (≈ 8.2 µM) and the MIC50 (Vero) was greater than 400 µg/mL. For the same compound, the MIC50 (HEL) was greater than 50 µg/mL, the MIC50 (Coxsackievirus B4 [6]) was greater than 400 µg/mL and the MIC50 (Human alphaherpesvirus 3 [7]) was greater than 50 µg/mL. For the same compound, the MIC50 (Influenza B virus) was 20 µg/mL (≈ 96.5 µM), the MIC50 [8] was 158 µg/mL (≈ 762 µM) and the MIC50 (Human alphaherpesvirus 1 [9]) was greater than 200 µg/mL. For the same compound, the MIC50 (MDCK [3]) was 29 µg/mL (≈ 140 µM), the MIC50 (HeLa) was greater than 400 µg/mL and the MIC50 (Human respirovirus 3) was greater than 400 µg/mL. The MIC50 (Human alphaherpesvirus 1 [10]) was greater than 200 µg/mL, the MIC50 (MDCK [4]) was greater than 250 µg/mL and the MIC50 (HEF) was greater than 200 µg/mL. The MIC50 (Vaccinia virus) was greater than 200 µg/mL, the MIC50 [11] was greater than 200 µg/mL and the MIC50 (Sindbis virus) was greater than 400 µg/mL. The MIC50 (Human alphaherpesvirus 3 [12]) was greater than 50 µg/mL, the MIC50 (Enterovirus C) was greater than 400 µg/mL and the MIC50 [13] was greater than 400 µg/mL. For the same compound, the MIC50 (Coxsackievirus B4 [14]) was greater than 400 µg/mL, the MIC50 (Semliki Forest virus) was greater than 400 µg/mL and the MIC50 (Human alphaherpesvirus 2) was greater than 200 µg/mL. It also gave an MIC50 [15] greater than 400 µg/mL.
Nc1nc2c(ncn2COC(CO)CO)c(=O)[nH]1 [GANCICLOVIR] showed an MIC50 [5] greater than 100 µg/mL, an MIC50 (Human betaherpesvirus 5) of 0.7 µg/mL (≈ 2.74 µM) and an MIC50 (Human alphaherpesvirus 1 [9]) greater than 200 µg/mL. It also gave an MIC50 (Human alphaherpesvirus 1 [10]) of 0.02 µg/mL (≈ 0.0784 µM), an MIC50 (HEF) greater than 100 µg/mL and an MIC50 (Vaccinia virus) greater than 100 µg/mL. For the same compound, the MIC50 (Human alphaherpesvirus 2) was 0.002 µg/mL (≈ 0.00784 µM).
With CN(C)C1(C23CC4CC(CC(C4)C2)C3)CCCC1 the MIC50 [5] was greater than 40 µg/mL, the MIC50 [1] was greater than 100 µg/mL and the MIC50 (CCRF-CEM) was 70 µg/mL (≈ 283 µM). The MIC50 (Human betaherpesvirus 5) was 40 µg/mL (≈ 162 µM), the MIC50 [2] was 19.7 µg/mL (≈ 79.6 µM) and the MIC50 (Vero) was greater than 400 µg/mL. It also gave an MIC50 (HEL) of 50 µg/mL (≈ 202 µM), an MIC50 (Coxsackievirus B4 [6]) greater than 100 µg/mL and an MIC50 (Human alphaherpesvirus 3 [7]) of 30 µg/mL (≈ 121 µM). For the same compound, the MIC50 (Influenza B virus) was greater than 100 µg/mL, the MIC50 [8] was greater than 40 µg/mL and the MIC50 (Human alphaherpesvirus 1 [9]) was greater than 40 µg/mL. The MIC50 (MDCK [3]) was greater than 80 µg/mL, the MIC50 (HeLa) was 200 µg/mL (≈ 808 µM) and the MIC50 (Human respirovirus 3) was greater than 400 µg/mL. For the same compound, the MIC50 (Human alphaherpesvirus 1 [10]) was greater than 40 µg/mL, the MIC50 (MDCK [4]) was greater than 250 µg/mL and the MIC50 (HEF) was 100 µg/mL (≈ 404 µM). The MIC50 (Vaccinia virus) was greater than 40 µg/mL, the MIC50 [11] was greater than 40 µg/mL and the MIC50 (Sindbis virus) was greater than 400 µg/mL. For the same compound, the MIC50 (Human alphaherpesvirus 3 [12]) was 30 µg/mL (≈ 121 µM), the MIC50 (Enterovirus C) was greater than 100 µg/mL and the MIC50 [13] was greater than 400 µg/mL. For the same compound, the MIC50 (Coxsackievirus B4 [14]) was greater than 400 µg/mL, the MIC50 (Semliki Forest virus) was greater than 400 µg/mL and the MIC50 (Human alphaherpesvirus 2) was greater than 40 µg/mL. For the same compound, the MIC50 [15] was greater than 100 µg/mL.
CC(C)(C)C1CCCN1CC12CC3CC(CC(C3)C1)C2 (centres undefined) gave an MIC50 [5] greater than 100 µg/mL, an MIC50 [1] greater than 100 µg/mL and an MIC50 (CCRF-CEM) of 72 µg/mL (≈ 261 µM). The MIC50 (Human betaherpesvirus 5) was greater than 50 µg/mL, the MIC50 [2] was greater than 100 µg/mL and the MIC50 (Vero) was 400 µg/mL (≈ 1450 µM). It also gave an MIC50 (HEL) greater than 50 µg/mL, an MIC50 (Coxsackievirus B4 [6]) greater than 100 µg/mL and an MIC50 (Human alphaherpesvirus 3 [7]) of 35 µg/mL (≈ 127 µM). It also gave an MIC50 (Influenza B virus) greater than 100 µg/mL, an MIC50 [8] greater than 40 µg/mL and an MIC50 (Human alphaherpesvirus 1 [9]) greater than 100 µg/mL. For the same compound, the MIC50 (MDCK [3]) was greater than 104 µg/mL, the MIC50 (HeLa) was 200 µg/mL (≈ 726 µM) and the MIC50 (Human respirovirus 3) was greater than 200 µg/mL. For the same compound, the MIC50 (Human alphaherpesvirus 1 [10]) was greater than 100 µg/mL, the MIC50 (MDCK [4]) was greater than 250 µg/mL and the MIC50 (HEF) was 200 µg/mL (≈ 726 µM). The MIC50 (Vaccinia virus) was greater than 100 µg/mL, the MIC50 [11] was greater than 40 µg/mL and the MIC50 (Sindbis virus) was greater than 200 µg/mL. It also gave an MIC50 (Human alphaherpesvirus 3 [12]) of 20 µg/mL (≈ 72.6 µM), an MIC50 (Enterovirus C) greater than 100 µg/mL and an MIC50 [13] greater than 200 µg/mL. For the same compound, the MIC50 (Coxsackievirus B4 [14]) was greater than 200 µg/mL, the MIC50 (Semliki Forest virus) was greater than 200 µg/mL and the MIC50 (Human alphaherpesvirus 2) was greater than 100 µg/mL. For the same compound, the MIC50 [15] was greater than 100 µg/mL.
In the case of CNC1(C23CC4CC(CC(C4)C2)C3)CCCC1, the MIC50 [5] was greater than 10 µg/mL, the MIC50 [1] was greater than 60 µg/mL and the MIC50 (CCRF-CEM) was 49 µg/mL (≈ 210 µM). The MIC50 (Human betaherpesvirus 5) was greater than 20 µg/mL, the MIC50 [2] was 9 µg/mL (≈ 38.6 µM) and the MIC50 (Vero) was greater than 400 µg/mL. It also gave an MIC50 (HEL) greater than 50 µg/mL, an MIC50 (Coxsackievirus B4 [6]) greater than 40 µg/mL and an MIC50 (Human alphaherpesvirus 3 [7]) greater than 20 µg/mL. It also gave an MIC50 (Influenza B virus) greater than 80 µg/mL, an MIC50 [8] greater than 8 µg/mL and an MIC50 (Human alphaherpesvirus 1 [9]) greater than 10 µg/mL. It also gave an MIC50 (MDCK [3]) of 59 µg/mL (≈ 253 µM), an MIC50 (HeLa) greater than 100 µg/mL and an MIC50 (Human respirovirus 3) greater than 100 µg/mL. The MIC50 (Human alphaherpesvirus 1 [10]) was greater than 10 µg/mL, the MIC50 (MDCK [4]) was greater than 250 µg/mL and the MIC50 (HEF) was 40 µg/mL (≈ 171 µM). It also gave an MIC50 (Vaccinia virus) greater than 10 µg/mL, an MIC50 [11] greater than 8 µg/mL and an MIC50 (Sindbis virus) greater than 100 µg/mL. For the same compound, the MIC50 (Human alphaherpesvirus 3 [12]) was greater than 20 µg/mL, the MIC50 (Enterovirus C) was greater than 40 µg/mL and the MIC50 [13] was greater than 100 µg/mL. The MIC50 (Coxsackievirus B4 [14]) was greater than 100 µg/mL, the MIC50 (Semliki Forest virus) was greater than 100 µg/mL and the MIC50 (Human alphaherpesvirus 2) was greater than 10 µg/mL. The MIC50 [15] was greater than 40 µg/mL.
